From PubChem
A selection: hits, their analogues and other compounds. The true share with any hit is near 2.1%.
bCat nuc transl: modulators of beta-catenin nuclear translocation, primary screen, imaging, HeLa cells, immunofluorescence, high-content; 190,000 compounds, 0.3% hits; AID 1665, 2009; nuclear translocation activity, % at 5 µM;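 active = nuclear translocation activity above 50% at 5 µM, with a well cell count of 50 or more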;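 note: per-cell ratio of nuclear to cytoplasmic median beta-catenin stain intensity; plate controls were DMSO negative control for no effect and GSK-3 inhibitor IX positive control for full effect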
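Test system: human HeLa cell line; Doses: 5 µM primary, 0.02–20 µM confirmation; Incubation: 24 h compound exposure, 37°C; Detection: beta-catenin immunofluorescence imaging with DAPI; Read-out: beta-catenin nuclear/cytoplasmic ratio, % activation.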
MT stabilize HCS: microtubule stabilizers in HeLa cells, primary screen, imaging, high-content imaging. % tubulin-high responders, % at 10 µM. HeLa tubulin immunostaining HCS, 24 h; share of cells brighter than vehicle mean+2SD. 200,000 compounds, 0.83% hits. AID 2205, 2009;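 active = plate Z-score above 3 for both tubulin-high and condensed-nucleus cell shares, with cell loss under 80%, at 10 µM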;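 note: anti alpha tubulin signal scored within the nucleus-defined area of each cell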
Autophagy mod: autophagy modulators in MEF cells, primary screen, imaging, high-content, MEF GFP-LC3; MEF GFP-LC3 puncta imaging; test concentration mostly 10 µM; calls only at 10 µM (by protocol); 190,000 compounds, 0.98% hits; AID 463193, 2010;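 active = percentage of spot-positive cells more than 3 SD above its plate mean, without a fluorescence outlier flag or 80% toxicity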;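 note: spot-positive cell cutoff set from DMSO-treated cells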
ABCB1 block: ABCB1 efflux pump inhibitors, primary screen, cell-based, multiplex, flow cytometry, ABCG2 counter-screen; ATP-dependent translocase ABCB1 (Homo sapiens), P08183; CCRF-Adr cells, JC-1 efflux; inhibition, % at 6.6 µM; 190,000 compounds, 0.067% hits; in the data active = inhibition above about 40%;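 note: 0% = vehicle and 100% = reference inhibitor; higher value means more JC-1 retained so stronger ABCB1 efflux block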
ABCG2 block: ABCG2 efflux pump inhibitors, primary screen, multiplex with ABCB1, IgMXP3 cells, flow cytometry. 190,000 compounds, 0.1% hits. Broad substrate specificity ATP-binding cassette transporter ABCG2 (Homo sapiens), Q9UNQ0. JC-1 efflux. inhibition, % at 6.6 µM. AID 1325, 2008;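 active = inhibition above 80%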;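 note: 0% = DMSO and 100% = nicardipine control wells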
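Test system: IgMXP3 (ABCG2) plus far-red-tagged CCRF-Adr (ABCB1) cells. Reagent: JC-1 dye as substrate. Timing: 10 min exposure at 25 °C with rotation, no wash. Measured by: flow cytometric JC-1 green MFI at 530 nm. Read-out: percent efflux inhibition, scaled nicardipine 100% to DMSO 0%. Control set: nicardipine and DMSO wells.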
Arbovirus anti: antivirals against arbovirus infection, primary screen, cell-based, full library, 10K replicate subset; arbovirus infection cell-based antiviral screen; inhibition, % at 10 µM; 200,000 compounds, 0.37% hits; in the data active = inhibition above about 30%
An asterisk follows results filed as active; i = inactive; / = no result shown; + = active, no number.

SMILES	bCat nuc transl	MT stabilize HCS	Autophagy mod	ABCB1 block	ABCG2 block	Arbovirus anti
COc1ccccc1/C=C/C=N/n1c(-c2n[nH]c3c2CCC3)n[nH]c1=S	62*	/	/	/	/	/
Cc1cc(-c2cc(N)n(-c3ccccc3)n2)c(C)n1C1CCCC1	-5	4	+	1	5	10
c1ccc(-n2cnnc2SCc2nc3ccccc3s2)cc1	2	3	+	0	1	-3
COc1ccc(C(=O)Nc2ccc(Oc3ncnc4sc(-c5ccccc5)cc34)cc2)cc1OC	0	4	i	1	9	-4
Cc1cccc2cc(C(c3nnnn3CC3CCCO3)N3CCCC4(CCCCC4)C3)c(=O)[nH]c12 (stereo not given)	1	2	+	10	2	5
O=C(Nc1ccc(N2CCCCCC2)cc1)c1ccccc1Cl	32	11*	i	0	3	-22
CCc1nc(OCC(=O)c2ccccc2)c(C#N)c2c1COC(C)(C)C2	/	3	i	1	5	-3
COc1ccc(OCCCn2cc(/C=C3/C(=N)N4C=C(C)SC4=NC3=O)c3ccccc32)cc1	-2	6	+	0	-3	-8
COc1ccc(CNC(=O)C2CC(c3ccccc3C(F)(F)F)=NO2)cc1 (stereo not given)	7	/	/	/	/	/
CC1=NN2C(=N)/C(=C\c3cc(C)n(-c4cccc(C)c4)c3C)C(=O)N=C2S1	-1	/	/	/	/	/
COc1ccc(NS(=O)(=O)c2cc(C)ccc2NC(=O)c2cc(C)oc2C)cc1	/	21*	i	1	3	-17
CCOc1cc(/C=C(/C#N)C(=O)Nc2ccc(O)cc2)cc(Br)c1O	62*	18	i	0	-1	-15
COc1c2c(nc3occc13)C(CCC(C)(C)O)(OC)C(O)CC2 (stereo not given)	1	2	i	0	1	5
COc1ccc(N(C)C2=NS(=O)(=O)c3ccccc32)cc1	28	49*	i	0	2	-17
CC(=O)Nc1ccc(S(=O)(=O)NC(CC(=O)O)c2ccc(OC(C)C)cc2)cc1 (stereo not given)	-2	3	i	0	-5	-7
CC1SC(c2ccccc2Cl)NC1=O (stereo not given)	/	2	i	0	-2	2
CC(=O)c1ccc(NC(=S)NNC(=O)c2ccncc2)cc1	1	9	i	0	7	-4
Cc1ccccc1-n1c(O)c(/C=C/C=Nc2ccccc2)c(=O)[nH]c1=O	12	3	i	6	19	-3
Cc1cccc(C(=O)Nc2nc(C)c(C(=O)Nc3ccc4c(c3)CCC4)s2)c1	/	43*	i	-1	-1	-17
Cc1c(/C=N/NC(=O)COc2ccccc2[N+](=O)[O-])c2ccccc2n1C	3	3	i	0	-1	-7
COc1ccc(S(=O)(=O)Cc2ccc(C(=O)N3CCN(c4cccc(C)c4C)CC3)o2)cc1	1	22*	i	1	3	-8
Cc1ccc(Nc2c(-c3ccccc3)nc3cnccn23)cc1	0	3	i	0	0	6
CC(=O)c1ccc(Nc2cc(C)nc3c(C)cc(C)cc23)cc1	124*	20*	+	0	9	-20
CCn1c(SCC(=O)Nc2ccccc2)nnc1-c1cccs1	-1	/	/	/	/	/
COc1cc(S(=O)(=O)n2c(C)nc3ccccc32)ccc1F	/	28*	i	1	5	3
SMILES	bCat nuc transl	MT stabilize HCS	Autophagy mod	ABCB1 block	ABCG2 block	Arbovirus anti
Cc1cc(C(=O)NN=C2CCCCC2)c2ccccc2n1	-1	5	i	0	2	0
Cc1cc(C(=O)N/N=C/C=C/c2ccccc2)n[nH]1	0	/	/	/	/	/
Cc1c(Br)c(C(F)(F)F)nn1CC(=O)NCc1ccco1	0	2	i	0	1	0
O=C(O)c1cc(-c2ccc3c(c2)OCO3)nc2ccc(Br)cc12	1	4	i	-1	-2	6
Cc1ccc(/C=N/NC(=O)C2CC(=O)N(c3ccccc3)C2)s1 (stereo not given)	57*	9	i	1	7	-5
O=C(Nc1ccc(Cc2ccncc2)cc1)c1cccs1	-1	1	i	1	10	-1
O=C(CO/N=C/c1ccc(OC(F)F)cc1)NC1CCCCCC1	0	4	+	1	8	11
COc1ccc(-c2cc(C(F)(F)F)c(C#N)c(SCC(=O)Nc3nc(C)co3)n2)cc1	0	1	+	0	1	-8
CC(C)N(Cc1ccccc1)C(=S)NCCN1CCOCC1	-2	3	i	0	-1	6
N#CC1=C2SCC(O)(c3ccccc3)N2C(=O)CC1c1ccccc1 (stereo not given)	46	34*	+	0	3	-30
CCOC(=O)c1c(NC(=O)CN2CCN(C)CC2)sc(C(=O)Nc2ccccc2)c1C	-1	36*	i	10	10	-20
Cc1ccc(C)c(OCC(=O)Nc2ccc3c(c2)OCO3)c1C	/	23*	i	0	11	-17
COc1ccc(O)c(/C=N/NC(=S)Nc2cccc(S(=O)(=O)N(C)C)c2)c1	1	3	+	0	-1	-34
Cc1ccc(C)c(Oc2nnnn2-c2ccccc2)c1	2	5	i	0	7	-12
Cc1cc(NCCCn2ccnc2)n2nc(C)c(-c3ccccc3)c2n1	-2	6	i	0	29	-12
COc1cc2c(cc1OC)CN(C(C)C(=O)N1CCc3ccccc31)CC2 (stereo not given)	/	47*	i	1	1	-20
Cc1cccc(-n2c(=O)c3c4c(sc3n3c(=S)[nH]nc23)CCC4)c1	0	3	+	-1	-4	34*
COC(=O)[C@@H](NC(=O)N(C1CCCCC1)C1CCCCC1)C(C)C	0	3	i	0	1	-4
CC(C)CNC1=CC(=O)CC(c2ccco2)C1 (stereo not given)	-2	2	i	2	3	-8
CN(C)CCCNc1ncc(C(F)(F)F)cc1Cl	-4	14*	i	0	0	4
CNC(=O)c1nnc(Cc2ccc(F)cc2)o1	-1	6	i	-2	-5	0
CN1CCN(c2ccc(-c3ccc4ccccc4n3)cc2)CC1	14	3	+	1	10	-19
Cc1ccc(C(=O)N/N=C/c2ccc(-c3ccccc3[N+](=O)[O-])o2)cn1	2	4	i	0	1	-5
Cc1cccc(/C=C/c2nc3ccccc3c(=O)[nH]2)c1	2	26*	i	0	2	-18
CN(C)C(CNC(=O)c1cccc(OC(F)F)c1)c1ccco1 (stereo not given)	/	4	i	0	7	6
